# Data published in ChEMBL document CHEMBL1131443, “Development of dual-acting agents for thromboxane receptor antagonism and thromboxane synthase inhibition. 3. Synthesis and biological activities of oxazolecarboxamide-substituted omega-phenyl-omega-(3-pyridyl)alkenoic acid derivatives and related compounds” (J Med Chem, 1998).
# pIC50, pKd: −log10 of the molar value.
# Tests used:
# [1] = organism: Homo sapiens; experiment: Inhibition of U-46,619 (1 uM)-induced platelet aggregation in human platelet-rich plasma(PRP); format: functional
# Method in brief: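 Citrated blood (1/10 volume 3.8% trisodium citrate) from volunteers free of platelet-affecting medication for 10 days; PRP spun at 100g for 12 min. Compound or vehicle preincubated with PRP for 1 min at 37 °C. Aggregation induced with U46619 and followed for 3 min.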
# [2] = target: T1, Thromboxane A2 receptor (Homo sapiens, UniProt P21731); experiment: In vitro for antagonistic activity against […]; format: functional
# T1 sequence (P21731 whole entry): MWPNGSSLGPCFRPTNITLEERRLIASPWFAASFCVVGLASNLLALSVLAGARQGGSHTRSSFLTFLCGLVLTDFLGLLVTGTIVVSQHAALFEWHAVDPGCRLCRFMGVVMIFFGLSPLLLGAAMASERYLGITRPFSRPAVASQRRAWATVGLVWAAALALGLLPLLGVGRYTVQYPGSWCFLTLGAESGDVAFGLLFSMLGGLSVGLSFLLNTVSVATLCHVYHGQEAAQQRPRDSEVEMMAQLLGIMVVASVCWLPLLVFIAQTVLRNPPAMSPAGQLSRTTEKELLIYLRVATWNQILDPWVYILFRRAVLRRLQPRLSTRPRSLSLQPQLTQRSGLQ
# Method in brief: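 Buffer was 10 mM Hepes, 2 mM CHAPS and 10 μM indomethacin, pH 7.4. Competitor range 10^-10 to 10^-5 M; incubation 30 °C for 30 min; stopped with ice-cold 25 mM Tris pH 7.4 and filtered. Nonspecific binding taken with 10 μM SQ29548. Run in triplicate.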
# [3] = target: T2, Thromboxane-A synthase (Homo sapiens, UniProt P24557); experiment: In vitro for inhibitory activity against thromboxane synthase
# T2 sequence (P24557 whole entry): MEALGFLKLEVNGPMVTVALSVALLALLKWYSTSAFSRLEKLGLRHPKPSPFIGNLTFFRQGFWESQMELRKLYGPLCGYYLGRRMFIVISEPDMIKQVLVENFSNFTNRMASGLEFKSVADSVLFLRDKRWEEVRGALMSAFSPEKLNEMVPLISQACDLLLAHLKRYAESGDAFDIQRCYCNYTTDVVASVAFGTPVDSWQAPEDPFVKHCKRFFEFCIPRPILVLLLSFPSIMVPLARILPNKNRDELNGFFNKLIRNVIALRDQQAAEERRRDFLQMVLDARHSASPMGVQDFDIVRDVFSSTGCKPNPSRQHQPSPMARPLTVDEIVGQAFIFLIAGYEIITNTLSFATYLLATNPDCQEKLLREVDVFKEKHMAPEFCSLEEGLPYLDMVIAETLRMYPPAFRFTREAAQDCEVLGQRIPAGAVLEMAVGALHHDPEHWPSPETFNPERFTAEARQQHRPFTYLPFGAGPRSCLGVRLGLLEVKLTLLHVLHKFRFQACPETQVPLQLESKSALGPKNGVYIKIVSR
# Method in brief: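 Compound or vehicle incubated with whole human blood for 30 min at 37 °C, then serum was prepared. Serum TXB2, the stable TXA2 metabolite, was measured by radioimmunoassay. Run in triplicate.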
Compound,pIC50 [1],pKd [2],pIC50 [3]
CC(OCCCNC(=O)c1coc(-c2ccc(/C(=C\CCCCC(=O)O)c3cccnc3)cc2)n1)C1CCCCC1 (configuration not stated),5.30,,
O=C(O)CCCC/C=C(\c1ccc(-c2nc(C(=O)NCCc3ccccc3)co2)cc1)c1cccnc1,,7.08,8.03
COc1ccc(CCCNC(=O)c2coc(-c3ccc(/C(=C\CCCCC(=O)O)c4cccnc4)cc3)n2)cc1,,6.92,8.57
O=C(O)CCCC/C=C(\c1ccc(-c2nc(C(=O)NCCOCc3ccccc3)co2)cc1)c1cccnc1,,6.81,7.32
O=C(O)CCCC/C=C(\c1ccc(-c2nc(C(=O)NCCCCC3CCCCC3)co2)cc1)c1cccnc1,6.40,,
O=C(O)CCCC/C=C(\c1ccc(-c2nc(C(=O)NCCOCC3CCCCC3)co2)cc1)c1cccnc1,,7.36,7.44
O=C(O)CCCC/C=C(\c1ccc(-c2nc(C(=O)NCCCN3CCOCC3)co2)cc1)c1cccnc1,,,7.29
O=C(O)CCCCO/N=C(/c1cccnc1)c1cccc(C(F)(F)F)c1 [RIDOGREL],,5.10,7.83

# The remaining lines, values ahead:
pIC50 [1],pKd [2],pIC50 [3],Compound
6.30,,,O=C(O)CCCC/C=C(\c1ccc(-c2nc(C(=O)NCCCCOc3ccccc3)co2)cc1)c1cccnc1
5.30,,,O=C(O)CCCC/C=C(\c1ccc(-c2nc(C(=O)N[C@@H]3C[C@H]3c3ccccc3)co2)cc1)c1cccnc1
,5.85,,CCOCCCNC(=O)c1coc(-c2ccc(/C(=C\CCCCC(=O)O)c3cccnc3)cc2)n1
5.40,,,O=C(O)CCCC/C=C(\c1ccc(-c2nc(C(=O)NS(=O)(=O)c3ccc(Cl)cc3)co2)cc1)c1cccnc1
